Data on 2 compounds can be found in ChEMBL document CHEMBL4673221, “Furanoflavones pongapin and lanceolatin B blocks the cell cycle and induce senescence in CYP1A1-overexpressing breast cancer cells” (Bioorg Med Chem, 2018).

A value given as a limit tells only on which side of the number the result lay.

Experiment [1] concerns MCF7. In words: Antiproliferative activity against human MCF-7 cells overexpressing CYP1A1 assessed as reduction in cell viability. In kind it is functional, cell-based. An outline of the steps:
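MCF-7 cells transfected with pcDNA3.1/CYP1A1 and selected in G418 (1 mg/mL, then […]) to give the stable MCF7-1A1 line. CYP1A1 expression was confirmed by Western blot and 7-ethoxyresorufin enzyme assay. The line was subcloned repeatedly. The reported value is the EC50 for inhibition of proliferation.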

The next experiment deals with T1, Cytochrome P450 1A2 (Homo sapiens, UniProt P05177).
T1 sequence (P05177 whole entry): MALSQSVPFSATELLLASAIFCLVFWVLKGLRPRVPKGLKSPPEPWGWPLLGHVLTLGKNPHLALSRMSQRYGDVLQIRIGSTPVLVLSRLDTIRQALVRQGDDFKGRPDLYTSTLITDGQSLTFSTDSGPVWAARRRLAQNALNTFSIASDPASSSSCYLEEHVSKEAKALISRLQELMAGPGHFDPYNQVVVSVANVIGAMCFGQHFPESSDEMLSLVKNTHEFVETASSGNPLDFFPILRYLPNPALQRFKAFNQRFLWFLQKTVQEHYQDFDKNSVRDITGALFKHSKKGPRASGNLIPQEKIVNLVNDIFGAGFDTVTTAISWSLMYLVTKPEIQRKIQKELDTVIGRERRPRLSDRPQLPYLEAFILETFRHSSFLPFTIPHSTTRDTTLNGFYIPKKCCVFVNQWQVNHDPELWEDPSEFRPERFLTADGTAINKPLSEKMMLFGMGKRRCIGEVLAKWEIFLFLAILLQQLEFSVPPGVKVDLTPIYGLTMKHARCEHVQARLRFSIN
As to the kind of experiment: Inhibition of human CYP1A2 expressed in Sacchrosomes using 3-cyano-7-ethoxycoumarin as substrate by fluorescence based assay. In kind it is ADME.

The next experiment has as its target Cytochrome P450 2D6 (Homo sapiens, UniProt P10635). In words: Inhibition of human CYP2D6 expressed in Sacchrosomes using 7-ethoxy-methyloxy-3-cyanocoumarin as substrate by fluorescence based assay. The class given is ADME.
A further experiment has as its target T2, Cytochrome P450 2C18 (Homo sapiens, UniProt P33260).
T2 sequence (P33260 whole entry): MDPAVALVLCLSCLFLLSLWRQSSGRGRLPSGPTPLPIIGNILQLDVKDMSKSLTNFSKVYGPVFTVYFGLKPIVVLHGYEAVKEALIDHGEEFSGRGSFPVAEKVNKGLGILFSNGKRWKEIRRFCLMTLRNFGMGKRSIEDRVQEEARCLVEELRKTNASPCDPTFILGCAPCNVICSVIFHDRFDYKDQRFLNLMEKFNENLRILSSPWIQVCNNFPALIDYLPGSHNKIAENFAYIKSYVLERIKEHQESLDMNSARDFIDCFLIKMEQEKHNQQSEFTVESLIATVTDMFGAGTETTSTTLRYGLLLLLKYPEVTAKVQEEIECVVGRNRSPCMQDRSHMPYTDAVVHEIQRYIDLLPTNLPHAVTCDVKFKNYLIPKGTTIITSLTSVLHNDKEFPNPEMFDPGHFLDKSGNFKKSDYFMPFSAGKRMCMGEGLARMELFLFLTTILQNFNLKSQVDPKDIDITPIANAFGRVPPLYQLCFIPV
In words: Inhibition of human CYP2C18 expressed in Sacchrosomes by fluorescence based assay. The class given is ADME.

A further experiment deals with T3, Cytochrome P450 1B1 (Homo sapiens, UniProt Q16678).
T3 sequence (Q16678 whole entry): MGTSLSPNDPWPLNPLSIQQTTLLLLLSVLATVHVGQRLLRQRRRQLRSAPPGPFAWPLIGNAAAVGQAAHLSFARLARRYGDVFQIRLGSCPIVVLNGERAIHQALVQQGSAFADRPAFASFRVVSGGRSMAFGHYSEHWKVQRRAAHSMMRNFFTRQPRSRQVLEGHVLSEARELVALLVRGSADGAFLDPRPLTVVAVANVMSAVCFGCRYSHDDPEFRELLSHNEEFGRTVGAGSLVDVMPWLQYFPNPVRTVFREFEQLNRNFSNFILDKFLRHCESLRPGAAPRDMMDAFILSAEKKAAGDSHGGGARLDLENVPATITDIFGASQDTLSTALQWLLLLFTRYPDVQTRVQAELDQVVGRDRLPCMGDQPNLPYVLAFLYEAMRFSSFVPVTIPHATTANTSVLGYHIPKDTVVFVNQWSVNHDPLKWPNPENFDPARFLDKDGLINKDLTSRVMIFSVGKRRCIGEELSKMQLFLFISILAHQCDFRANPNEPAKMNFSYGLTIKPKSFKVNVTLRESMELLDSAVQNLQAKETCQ
As to the kind of experiment: Inhibition of human CYP1B1 expressed in sacchrosomes using 7-ethoxyresorufin as substrate by fluorescence based assay. In kind it is ADME. An outline of the steps:
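Enzymes were microsomal preparations isolated from recombinant baker's yeast (Sacchrosomes). Compounds were screened at 10 μM for percent inhibition, and IC50 values were also determined. Values are mean ± SD of three independent experiments. Alpha-naphthoflavone served as the positive control.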

A further experiment has as its target Cytochrome P450 3A4 (Homo sapiens, UniProt P08684). In words: Inhibition of human CYP3A4 expressed in Sacchrosomes using dibenzylfluorescein as substrate by fluorescence based assay. The class given is ADME.
For the next experiment, the species on record is Homo sapiens. In words: Selectivity ratio IC50 for inhibition of human CYP1B1 expressed in HEK293 cells toIC50 for Inhibition of CYP1A1 expressed in HEK293 cells. The class given is cell-based.
The target of a further experiment is T4, Cytochrome P450 2A6 (Homo sapiens, UniProt P11509).
T4 sequence (P11509 whole entry): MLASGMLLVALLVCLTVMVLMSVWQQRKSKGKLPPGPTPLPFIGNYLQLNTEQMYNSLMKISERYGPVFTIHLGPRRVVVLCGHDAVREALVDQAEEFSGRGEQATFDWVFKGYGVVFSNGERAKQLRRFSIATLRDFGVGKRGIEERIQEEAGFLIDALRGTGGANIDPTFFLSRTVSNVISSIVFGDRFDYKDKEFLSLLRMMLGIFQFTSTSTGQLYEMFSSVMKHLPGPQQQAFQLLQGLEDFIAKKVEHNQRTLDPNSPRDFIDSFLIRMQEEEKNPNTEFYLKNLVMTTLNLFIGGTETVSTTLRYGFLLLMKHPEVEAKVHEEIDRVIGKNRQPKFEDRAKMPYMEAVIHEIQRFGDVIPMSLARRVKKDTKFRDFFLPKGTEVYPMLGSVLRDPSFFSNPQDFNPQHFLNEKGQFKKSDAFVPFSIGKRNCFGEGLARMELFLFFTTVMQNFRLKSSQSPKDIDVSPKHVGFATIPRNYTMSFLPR
In words: Inhibition of human CYP2A6 expressed in Sacchrosomes by fluorescence based assay. The class given is ADME.

For experiment [2], the system named is MCF7. In words: Induction of cell cycle arrest in human MCF7 over expressing CYP1A cells assessed as accumulation at G0/G1 phase incubated for 24 hrs by PI staining based flow cytometric analysis (Rvb =54.3 %). The class given is functional. Background: Flow cytometry measures light scatter and fluorescence of single cells or particles in a stream.

Sequence of Cytochrome P450 2D6 (P10635 whole entry): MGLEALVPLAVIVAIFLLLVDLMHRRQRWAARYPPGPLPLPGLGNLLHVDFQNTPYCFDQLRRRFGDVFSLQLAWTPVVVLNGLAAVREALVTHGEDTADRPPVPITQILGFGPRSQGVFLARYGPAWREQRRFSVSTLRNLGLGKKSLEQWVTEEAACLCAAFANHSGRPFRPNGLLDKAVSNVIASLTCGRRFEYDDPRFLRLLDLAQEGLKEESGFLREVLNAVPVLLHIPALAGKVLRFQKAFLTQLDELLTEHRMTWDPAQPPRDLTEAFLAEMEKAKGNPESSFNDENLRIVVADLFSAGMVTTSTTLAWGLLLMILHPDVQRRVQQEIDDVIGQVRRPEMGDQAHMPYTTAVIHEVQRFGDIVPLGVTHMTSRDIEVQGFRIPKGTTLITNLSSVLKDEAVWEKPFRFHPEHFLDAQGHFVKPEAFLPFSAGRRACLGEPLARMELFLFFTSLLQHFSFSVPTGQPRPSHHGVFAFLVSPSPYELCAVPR
Sequence of Cytochrome P450 3A4 (P08684 whole entry): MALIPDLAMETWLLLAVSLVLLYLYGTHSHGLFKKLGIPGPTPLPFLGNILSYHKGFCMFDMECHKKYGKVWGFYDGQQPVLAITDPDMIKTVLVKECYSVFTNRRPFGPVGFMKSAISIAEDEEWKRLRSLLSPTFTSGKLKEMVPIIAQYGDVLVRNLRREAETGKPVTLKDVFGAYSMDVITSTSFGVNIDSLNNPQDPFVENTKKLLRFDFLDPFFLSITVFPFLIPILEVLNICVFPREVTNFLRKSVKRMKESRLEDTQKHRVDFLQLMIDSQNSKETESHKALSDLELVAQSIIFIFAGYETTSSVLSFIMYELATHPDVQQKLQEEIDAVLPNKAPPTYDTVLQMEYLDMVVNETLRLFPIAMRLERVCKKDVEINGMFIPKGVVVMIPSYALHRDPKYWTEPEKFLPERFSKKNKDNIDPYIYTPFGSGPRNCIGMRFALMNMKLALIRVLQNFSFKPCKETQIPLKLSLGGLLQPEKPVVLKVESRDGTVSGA

By EC50 is commonly meant the concentration needed to bring the measured effect to its halfway point. Broadly, the IC50 is the point on the concentration scale where inhibition reaches its midpoint. For `O=c1cc(-c2ccccc2)oc2c1ccc1occc12` [LANCEOLATIN B], the EC50 with MCF7 [1] came out at 700 nM. The IC50 was 187 nM against Cytochrome P450 1A2; above 20 µM on Cytochrome P450 2D6; above 20 µM on Cytochrome P450 2C18; 290 nM on Cytochrome P450 1B1; above 20 µM against Cytochrome P450 3A4; above 20 µM against Cytochrome P450 2A6. In addition, in the experiment filed under Homo sapiens, the Ratio IC50 was found to be 19.5. In the experiment with MCF7 [2], the Activity worked out at 81%.

`COc1c(-c2ccc3c(c2)OCO3)oc2c(ccc3occc32)c1=O` [PONGAPIN]: in the experiment on MCF7 [1], the concentration giving a half-maximal response (EC50) turned out to be 600 nM. Moreover, the IC50 on Cytochrome P450 1A2 was 2500 nM; at Cytochrome P450 2D6, above 20 µM; against Cytochrome P450 2C18, above 20 µM; on Cytochrome P450 1B1, 950 nM; at Cytochrome P450 3A4, above 20 µM; against Cytochrome P450 2A6, above 20 µM. Besides, the Ratio IC50 in the experiment filed under Homo sapiens is 53. The Activity with MCF7 [2] is given as 83.8%.
